Activity calls are given as the source filed them. No cut-off for these calls is given here. Where only a bound is given, the exact number is not on record here.

Chain of Programmed cell death protein 1/Programmed cell death 1 ligand 1 (Q15116 whole entry): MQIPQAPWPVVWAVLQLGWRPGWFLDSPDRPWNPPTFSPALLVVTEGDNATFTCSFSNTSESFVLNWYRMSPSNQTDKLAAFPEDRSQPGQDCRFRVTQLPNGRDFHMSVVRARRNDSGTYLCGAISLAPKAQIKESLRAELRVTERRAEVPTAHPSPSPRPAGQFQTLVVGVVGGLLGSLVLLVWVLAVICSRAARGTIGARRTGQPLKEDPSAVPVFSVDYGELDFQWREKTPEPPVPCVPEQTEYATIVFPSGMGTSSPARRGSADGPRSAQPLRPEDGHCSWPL
Chain of Programmed cell death protein 1/Programmed cell death 1 ligand 1 (Q9NZQ7 whole entry): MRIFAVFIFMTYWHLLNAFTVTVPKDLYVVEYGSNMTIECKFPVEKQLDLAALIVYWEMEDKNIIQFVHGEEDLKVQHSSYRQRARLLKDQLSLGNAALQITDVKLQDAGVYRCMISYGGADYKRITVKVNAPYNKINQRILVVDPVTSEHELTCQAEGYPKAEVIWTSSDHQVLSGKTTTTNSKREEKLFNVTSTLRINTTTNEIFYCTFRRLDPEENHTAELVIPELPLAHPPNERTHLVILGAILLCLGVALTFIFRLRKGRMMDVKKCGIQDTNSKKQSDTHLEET
T1 sequence (Q9NZQ7 whole entry): as above

The first experiment concerns the target T1, Programmed cell death 1 ligand 1 (Homo sapiens, UniProt Q9NZQ7). Put plainly: Binding affinity to FC-tagged human PDL1 by SPR assay. A digest of the protocol:
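Surface plasmon resonance against hPD-L1, reported as equilibrium dissociation constant (K_D).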
In turn, `COc1cc(OCc2cccc(-c3cccc(COc4ccc(CN[C@H](CO)C(=O)O)c(OCc5cncc(C#N)c5)c4)c3C)c2C)ccc1CN[C@H](CO)C(=O)O` showed a Kd of 0.21 nM.
`Cc1c(COc2ccc(CN[C@H](CO)C(=O)O)cc2)cccc1-c1cccc(COc2ccc(CN[C@H](CO)C(=O)O)c(OCc3cncc(C#N)c3)c2)c1C` yielded a Kd of 0.29 nM.
As for `Cc1c(COc2ccc(CN[C@H](CO)C(=O)O)c(OCc3cncc(C#N)c3)c2)cccc1-c1cccc(COc2ccc(CN[C@H](CO)C(=O)O)c(OCc3cncc(C#N)c3)c2)c1`, the Kd was determined as 0.2 nM.
The same measure, in the same setting: the figure for `Cc1ccccc1-c1cccc(COc2ccc(CN[C@H](CO)C(=O)O)c(OCc3cncc(C#N)c3)c2)c1C` is 3 nM; for `Cc1c(COc2ccc(CN[C@H](CO)C(=O)O)c(OCc3cncc(C#N)c3)c2)cccc1-c1cccc(COc2ccc(CN[C@H](CO)C(=O)O)c(OCc3cncc(C#N)c3)c2)c1C` it is 0.019 nM; for `Cc1c(COc2ccc(CN[C@H](CO)C(=O)O)c(OCc3cncc(C#N)c3)c2)cccc1-c1ccccc1` it is 1.1 nM.
Same read-out and setting: the figure for `Cc1c(COc2cccc(OCc3cncc(C#N)c3)c2)cccc1-c1cccc(COc2ccc(CN[C@H](CO)C(=O)O)c(OCc3cncc(C#N)c3)c2)c1C` is 3.7 nM.

A further experiment addresses Programmed cell death protein 1/Programmed cell death 1 ligand 1 (Homo sapiens, UniProt Q9NZQ7). Put plainly: Inhibition of human PDL1 expressed in CHO-K1 cells co-expressing aAPC assessed as reduction in PDL1 interaction with human PD1 expressed in Jurkat T cells incubated for 18 hrs by Bio-Glo reagent based luminescence assay. Format: cell-based. A digest of the protocol:
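In the PD-1/PD-L1 blockade bioassay, activity is expressed as EC50, with anti-PD-1 antibody as positive control.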
As for `COc1cc(OCc2cccc(-c3cccc(COc4ccc(CN[C@H](CO)C(=O)O)c(OCc5cncc(C#N)c5)c4)c3C)c2C)ccc1CN[C@H](CO)C(=O)O`, the EC50 is 9500 nM.
With `Cc1c(COc2ccc(CN[C@H](CO)C(=O)O)c(OCc3cncc(C#N)c3)c2)cccc1-c1cccc(COc2ccc(CN[C@H](CO)C(=O)O)c(OCc3cncc(C#N)c3)c2)c1`, the EC50 turned out to be 8400 nM.
Same read-out and setting: the figure for `Cc1c(COc2ccc(CN[C@H](CO)C(=O)O)c(OCc3cncc(C#N)c3)c2)cccc1-c1cccc(COc2ccc(CN[C@H](CO)C(=O)O)c(OCc3cncc(C#N)c3)c2)c1C` is 1000 nM; for `Cc1c(COc2ccc(CN[C@H](CO)C(=O)O)c(OCc3cncc(C#N)c3)c2)cccc1-c1ccccc1` it is greater than 30000 nM.
In the case of `Cc1c(COc2cccc(OCc3cncc(C#N)c3)c2)cccc1-c1cccc(COc2ccc(CN[C@H](CO)C(=O)O)c(OCc3cncc(C#N)c3)c2)c1C`, the EC50 was greater than 100000 nM.

A further experiment has as its target T1, Programmed cell death 1 ligand 1. Put plainly: Induction of Flag-tagged human PDL1 dimerization assessed as shortening of retention time of PD-L1 at 12 uM incubated for 10 mins by size-exclusion chromatography.
Take `Cc1c(COc2ccc(CN[C@H](CO)C(=O)O)c(OCc3cncc(C#N)c3)c2)cccc1-c1cccc(COc2ccc(CN[C@H](CO)C(=O)O)c(OCc3cncc(C#N)c3)c2)c1C`: the result was Active.

The species named for the next experiment is Homo sapiens. The experiment in a line: Induction of IFN-gamma secretion in human CD4+ T cells in presence of dendritic cells incubated for 7 days by AlphaLISA based mixed lymphocyte reaction assay. Format: functional, cell-based. A digest of the protocol:
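CD4+ T cells were cultured 7 days, either alone or with monocyte-derived dendritic cells, with or without test agent; anti-PD-1 antibody was run as comparator. IFN-γ in culture supernatants was measured as the activation read-out. Mean ± SD is from experiments in triplicate.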
Consider `Cc1c(COc2ccc(CN[C@H](CO)C(=O)O)c(OCc3cncc(C#N)c3)c2)cccc1-c1cccc(COc2ccc(CN[C@H](CO)C(=O)O)c(OCc3cncc(C#N)c3)c2)c1C`, for which the Activity entry was “Dose-dependent effect”.

The record behind these values is ChEMBL document CHEMBL4433267, “Symmetry-based ligand design and evaluation of small molecule inhibitors of programmed cell death-1/programmed death-ligand 1 interaction” (Bioorg Med Chem Lett, 2019).
